Measurements taken from ChEMBL document CHEMBL4359913, “Identification and characterization of benzo[d]oxazol-2(3H)-one derivatives as the first potent and selective small-molecule inhibitors of chromodomain protein CDYL” (Eur J Med Chem, 2019).
The source made the active and inactive calls. No cut-off for these calls is given here.

How the values were obtained:
[1] = biological target: T1, Chromobox protein homolog 7 (Homo sapiens, UniProt O95931); experiment: Binding affinity to recombinant human N-terminal GST-tagged CBX7 (1 to 62 residues) expressed in Escherichia coli […] by SPR analysis
T1 sequence (O95931 whole entry): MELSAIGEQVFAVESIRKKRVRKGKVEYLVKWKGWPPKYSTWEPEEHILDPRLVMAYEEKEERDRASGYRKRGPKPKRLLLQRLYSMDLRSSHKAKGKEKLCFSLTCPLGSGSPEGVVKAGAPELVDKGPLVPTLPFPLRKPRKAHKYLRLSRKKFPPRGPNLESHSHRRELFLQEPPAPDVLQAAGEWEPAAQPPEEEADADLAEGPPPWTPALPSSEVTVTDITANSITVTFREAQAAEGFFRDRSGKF
Method in brief: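 Chromodomain expressed with N-terminal GST tag in E. coli BL21 (IPTG 0.2 mM at OD600 0.6–0.8, 28 C for 6 h), GSTrap purified, tag cleaved by PreScission protease, amine-coupled to CM5 chip at pH 4.0–4.5 (5000–10000 RU). […] Mean ± SD of at least two replicates, each in duplicate.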

[2] = biological target: T2, Chromodomain Y-like protein (Homo sapiens) (UniProt Q9Y232); experiment: Inhibition of CDYL in human SH-SY5Y cells assessed as increase in BDNF mRNA expression incubated for 24 hrs by RT-qPCR analysis; format: cell-based
T2 sequence (whole entry): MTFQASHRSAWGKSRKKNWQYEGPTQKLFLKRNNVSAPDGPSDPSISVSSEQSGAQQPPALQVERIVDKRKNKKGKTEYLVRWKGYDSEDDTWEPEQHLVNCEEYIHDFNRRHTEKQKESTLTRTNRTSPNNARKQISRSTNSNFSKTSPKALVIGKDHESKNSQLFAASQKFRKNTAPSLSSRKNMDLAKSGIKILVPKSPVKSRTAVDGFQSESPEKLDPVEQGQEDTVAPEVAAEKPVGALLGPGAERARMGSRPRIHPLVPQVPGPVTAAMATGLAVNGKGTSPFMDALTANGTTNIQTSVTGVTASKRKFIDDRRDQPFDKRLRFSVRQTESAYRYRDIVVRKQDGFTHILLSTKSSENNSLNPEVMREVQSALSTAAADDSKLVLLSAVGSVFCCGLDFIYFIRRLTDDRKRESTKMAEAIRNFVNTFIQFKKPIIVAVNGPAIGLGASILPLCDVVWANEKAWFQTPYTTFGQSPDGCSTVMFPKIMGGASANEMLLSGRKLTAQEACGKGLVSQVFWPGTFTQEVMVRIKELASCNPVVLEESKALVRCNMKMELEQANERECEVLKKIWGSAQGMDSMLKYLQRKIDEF
Method in brief: (§1)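 SH-SY5Y or HEK-293T cells grown in DMEM with 10% FBS and treated with compound for 24 h. mRNA quantified by SYBR green RT-qPCR after DNase treatment, 2^-ΔΔCt method with GAPDH as reference, relative to DMSO. Mean ± S.E.M. of triplicate experiments, Student's t-test.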

[3] = biological target: T2, Chromodomain Y-like protein (Homo sapiens); experiment: Inhibition of CDYL in human HEK293T cells assessed as increase in MYT1 mRNA expression at 50 to 200 uM incubated for 24 hrs by RT-qPCR analysis; format: cell-based; method in brief: as §1
[4] = biological target: T2, Chromodomain Y-like protein (Homo sapiens); experiment: Inhibition of CDYL in human HEK293T cells assessed as increase in VGF mRNA expression at 50 to 200 uM incubated for 24 hrs by RT-qPCR analysis; format: cell-based; method in brief: as §1
[5] = biological target: T2, Chromodomain Y-like protein (Homo sapiens); experiment: Inhibition of CDYL in human SH-SY5Y cells assessed as decrease in enrichment of CDYL at VGF promoter site at 150 uM incubated for 24 hrs by ChIP-qPCR analysis; format: cell-based
Method in brief: (§2)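 About 1×10^7 SH-SY5Y cells given 150 µM compound or DMSO for 24 h, fixed in 1% formaldehyde for 10 min. Chromatin immunoprecipitated overnight-style (12 h, 4 °C) with CDYL or H3K27me3 antibody, captured on Protein A/G beads, washed, decrosslinked at 65 °C. Promoter DNA quantified by qPCR, mean ± S.E.M. of triplicate experiments, Student's t-test.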

[6] = biological target: T2, Chromodomain Y-like protein (Homo sapiens); experiment: Inhibition of CDYL in human SH-SY5Y cells assessed as decrease in enrichment of H3K27me3 at MYT1 promoter site at 150 uM incubated for 24 hrs by ChIP-qPCR analysis; format: cell-based; method in brief: as §2
[7] = biological target: T2, Chromodomain Y-like protein (Homo sapiens); experiment: Inhibition of CDYL in human SH-SY5Y cells assessed as decrease in enrichment of H3K27me3 at BDNF promoter site at 150 uM incubated for 24 hrs by ChIP-qPCR analysis; format: cell-based; method in brief: as §2
[8] = biological target: T3, Chromodomain Y-like protein (Mus musculus) (UniProt Q9WTK2); experiment: Inhibition of CDYL in C57BL/6 mouse hippocampal neurons as increase in BDNF mRNA expression at 150 uM incubated for 24 hrs by RT-qPCR analysis
T3 sequence (whole entry): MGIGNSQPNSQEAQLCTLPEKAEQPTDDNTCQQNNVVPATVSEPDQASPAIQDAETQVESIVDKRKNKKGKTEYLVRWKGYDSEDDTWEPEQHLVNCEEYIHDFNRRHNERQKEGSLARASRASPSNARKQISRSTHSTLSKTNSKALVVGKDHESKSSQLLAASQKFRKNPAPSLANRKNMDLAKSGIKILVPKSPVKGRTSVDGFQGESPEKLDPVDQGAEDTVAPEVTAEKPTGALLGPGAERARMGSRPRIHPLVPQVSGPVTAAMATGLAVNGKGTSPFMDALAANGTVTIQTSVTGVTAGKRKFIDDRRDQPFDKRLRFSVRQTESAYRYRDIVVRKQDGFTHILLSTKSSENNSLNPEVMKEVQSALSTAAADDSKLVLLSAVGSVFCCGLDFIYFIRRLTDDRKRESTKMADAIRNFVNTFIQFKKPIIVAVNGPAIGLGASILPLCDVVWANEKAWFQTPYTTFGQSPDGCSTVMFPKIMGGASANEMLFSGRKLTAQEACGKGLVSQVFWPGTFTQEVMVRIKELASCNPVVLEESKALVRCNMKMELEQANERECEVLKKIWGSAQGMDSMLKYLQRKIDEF
Method in brief: (§3)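 Mouse cortical or hippocampal neurons, dissociated with trypsin and kept in Neurobasal/B27, treated with 150 µM compound for 24 h. mRNA measured by SYBR green RT-qPCR with the 2^-ΔΔCt method, GAPDH as reference, relative to DMSO. Mean ± S.E.M. of triplicate experiments, Student's t-test.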

[9] = biological target: T3, Chromodomain Y-like protein (Mus musculus); experiment: Inhibition of CDYL in C57BL/6 mouse cortical neurons as increase in BDNF mRNA expression at 150 uM incubated for 24 hrs by RT-qPCR analysis; method in brief: as §3
[10] = biological target: T3, Chromodomain Y-like protein (Mus musculus); experiment: Inhibition of CDYL in C57BL/6 mouse cortical neurons assessed as induction of dendritic branching at 150 uM incubated for 24 hrs by DAPI staining confocal microscopic method
Method in brief: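 Mouse hippocampal or cortical neurons on poly-D-lysine given 150 µM compound or DMSO at DIV 5 for 24 h, then fixed in 4% PFA. Stained for MAP2 with DAPI nuclei and imaged by confocal microscopy. Dendrite crossings counted by Sholl analysis at 10 µm intervals. Mean ± S.E.M. of triplicates, Student's t-test.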

Compound: O=C(Cn1c(=O)oc2ccccc21)N1CCC(N2CCCC2)CC1
- Kd [1]: 16.2 µM
- Activity [2]: Dose-dependent effect
- Activity [3]: Active
- Activity [4]: Active
- inhibition [5]: Active
- inhibition [6]: Active
- inhibition [7]: Active
- Activity [8]: Active
- Activity [9]: Active
- Activity [10]: Active
